Assay [1] has as its target T1, Purine nucleoside phosphorylase (Homo sapiens, UniProt P00491).
T1 sequence (P00491 whole entry): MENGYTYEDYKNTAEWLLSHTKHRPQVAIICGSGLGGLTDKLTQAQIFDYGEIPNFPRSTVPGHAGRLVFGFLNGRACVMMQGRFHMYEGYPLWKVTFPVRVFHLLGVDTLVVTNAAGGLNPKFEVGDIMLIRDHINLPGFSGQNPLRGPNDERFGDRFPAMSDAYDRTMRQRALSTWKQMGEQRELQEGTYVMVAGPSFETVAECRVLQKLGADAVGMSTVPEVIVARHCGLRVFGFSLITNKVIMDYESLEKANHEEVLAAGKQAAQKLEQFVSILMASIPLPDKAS
Description: Competitive inhibition of PNP in human HBL2 cells using MSEG as substrate by Dixon-plot analysis. Type of assay: cell-based.

The target of assay [2] is T1, Purine nucleoside phosphorylase. Briefly: Competitive inhibition of PNP in human Jurkat cells using MSEG as substrate by Dixon-plot analysis. Type of assay: cell-based.
Assay [3] shares this target. Briefly: Competitive inhibition of PNP in human K562 cells using MSEG as substrate by Dixon-plot analysis. Type of assay: cell-based.
Assay [4] has the same target. Briefly: Competitive inhibition of human recombinant PNP using MSEG as substrate by Dixon-plot analysis. Put shortly: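 Human recombinant PNP. Assay mix was 50 mM Tris pH 7.5 with MESG at 40 or 80, constant 500 phosphate and inhibitor 0–500 nM. Enzyme addition started phosphorolysis, read at 360 nm for 5–7 min from initial rates. Ki was taken from Dixon plots (1/v vs [I]) over three independent measurements.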

For assay [5] the target is unchanged. Briefly: Competitive inhibition of PNP in human DoHH2 cells using MSEG as substrate by Dixon-plot analysis. Type of assay: cell-based.
Assay [6] has the same target. Briefly: Competitive inhibition of PNP in human MINO cells using MSEG as substrate by Dixon-plot analysis. The format is cell-based.
The target is the same in assay [7]. Briefly: Competitive inhibition of PNP in human OPM2 cells using MSEG as substrate by Dixon-plot analysis. Type of assay: cell-based, OPM-2.
Assay [8] has the same target. Description: Competitive inhibition of PNP in human CML cells obtained from patients using MSEG as substrate by Dixon-plot analysis. The format is cell-based.
Assay [9] shares this target. Description: Competitive inhibition of PNP in human HBL2 tumor cells using MSEG as substrate by Dixon-plot analysis. Type of assay: cell-based.
Assay [10] has the same target. Description: Competitive inhibition of PNP in human AML cells obtained from patients using MSEG as substrate by Dixon-plot analysis. The format is cell-based.
For assay [11] the target is unchanged. Description: Competitive inhibition of PNP in human SU-DHL-1 cells using MSEG as substrate by Dixon-plot analysis. The format is cell-based.
For assay [12] the target is unchanged. Description: Competitive inhibition of PNP in human RPMI8226 cells using MSEG as substrate by Dixon-plot analysis. Type of assay: cell-based, RPMI-8226.
The target is the same in assay [13]. Briefly: Competitive inhibition of PNP in human PBMC using MSEG as substrate by Dixon-plot analysis.
Assay [14] shares this target. Description: Competitive inhibition of PNP in human MC116 cells using MSEG as substrate by Dixon-plot analysis. Type of assay: cell-based.
For assay [15] the target is unchanged. Briefly: Inhibition of human recombinant PNP using MSEG as substrate preincubated with inhibitor within 10 to 20 mins measured after 5 mins by HPLC analysis. Put shortly:
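Recombinant human PNP (0.002 units) preincubated with inhibitor (0–250 nM) in 50 mM Tris pH 7.5 at 20 C for 0, 10 or 20 min. Then phosphate (final 500 µM) and MESG (final 20 µM) added; incubated 2 and 5 min at 25 C, aliquots quenched with HCl. MESG phosphorolysis measured by HPLC; activity expressed relative to no-inhibitor assays.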

`Nc1nc2c(ncn2[C@H]2CCN(C(=O)P(=O)(O)O)C2)c(=O)[nH]1`: the Ki amounted to 98 nM in [1]; 16 nM in [2]; 60 nM in assay [3]; 25 nM in assay [4]; 50 nM in assay [5]; 30 nM in assay [6]. Further, the Ki in [7] is 78 nM; in [8] it was 77 nM; in assay [9] it was 100 nM; in assay [10], 60 nM; in [11], 38 nM; in [12], 50 nM. The Ki worked out at 20 nM in assay [13] and 50 nM in assay [14].
For the molecule `Nc1nc2c(ncn2[C@@H]2CN(C(=O)P(=O)(O)O)C[C@@H]2O)c(=O)[nH]1`, the Ki in assay [1] came to 16 nM; in assay [2], 10 nM; in assay [3], 10 nM; in [4] it was 7 nM; in assay [5], 6 nM; in assay [6] it was 10 nM. The Ki was 16 nM in assay [7]; 14 nM in assay [8]; 24 nM in assay [9]; 12 nM in [10]; 11 nM in assay [11]; 20 nM in [12]. Moreover, the Ki in assay [13] stood at 10 nM; in [14], 11 nM. Further, in [15], the IC50 is 10 nM.

By Ki is commonly meant the dissociation constant of the complex between target and ligand, obtained from inhibition or displacement. The IC50 is the point on the concentration scale where inhibition reaches its midpoint.

(Values after ChEMBL document CHEMBL2021821, “N-phosphonocarbonylpyrrolidine derivatives of guanine: a new class of bi-substrate inhibitors of human purine nucleoside phosphorylase” (J Med Chem, 2012).)
